Laboratory results published in ChEMBL document CHEMBL4382296, “Synthesis, Profiling, and in Vivo Evaluation of Cyclopeptides Containing N-Methyl Amino Acids as Antiplasmodial Agents” (ACS Med Chem Lett, 2019).
Converted amounts (≈) assume the structure as drawn. The source made the active and inactive calls. No cut-off for these calls is given here. Where a SMILES comes first, the peptide text is derived from it. [ ]: non-standard residue; d: D form. The star is where a group is joined. Trt = c1ccc(C(c2ccccc2)(c2ccccc2)*)cc1; Sar = CNCC(=O)O; tBu = CC(C)(C)*

Key:
[1] = n-Octanol/water partition coefficient, log D of compound at pH 7.4 by UV-HPLC analysis
[2] = Solubility of the compound in pH 7.4 phosphate buffered saline after 2 hrs by UV-HPLC analysis; format: physicochemical
Summary of the method: (§1)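 Solubility was measured in PBS pH 7.4 and at pH 1.0, in μM, n = 2.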

[3] = Solubility of the compound in pH 1 0.1M HCl after 2 hrs by UV-HPLC analysis; format: physicochemical; summary of the method: as §1
[4] = Permeability of the compound in pH 7.4 phosphate buffered saline at 20 uM after 20 hrs by PAMPA; format: ADME; conditions: for Papp at 20 h, 20 µM: PAMPA, pH 7.4, read-out: permeability; for permeability: pampa, pH 7.4, 20 h, 20 µM, BLD = below limit of detection
Summary of the method: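 PAMPA giving experimental permeability Pe (×10–6 cm/s), n = 3. The limit of quantitation in the acceptor compartment was 0.02 or 0.03 μM.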

[5] = system: Plasmodium falciparum; assay: Anti-plasmodial activity against chloroquine-sensitive Plasmodium falciparum 3D7 infected in erythrocytes after 72 hrs by SYBR green dye based fluorescence assay; format: functional, organism-based; conditions: 3D7, 72 h
Summary of the method: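 P. falciparum 3D7 (drug-sensitive) grown in erythrocytes; growth read by SYBR Green fluorescence; EC50 reported as mean ± SD of n = 2.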

[6] = system: Plasmodium falciparum; assay: Antiplasmodial activity against chloroquine-resistant Plasmodium falciparum K1 infected in human erythrocytes assessed as reduction in [3H]hypoxanthine incorporation pretreated for 24 hrs followed by [3H]hypoxanthine addition and measured after 24 hrs by liquid scintillation counting method; format: functional, organism-based
Summary of the method: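 Chloroquine-resistant P. falciparum K1 in erythrocytes incubated with compound for 24 h; growth read as 3H-hypoxanthine incorporation; EC50 reported as mean ± SD of n = 2.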

[7] = Selectivity index, ratio of IC50 for mouse J774 cells to EC50 for chloroquine-resistant Plasmodium falciparum K1 infected in human erythrocytes; format: toxicity, cell-based; conditions: read-out: Ratio IC50/EC50
[8] = Selectivity index, ratio of IC50 for human HepG2 cells to EC50 for chloroquine-sensitive Plasmodium falciparum 3D7 infected in erythrocytes; format: toxicity, cell-based; conditions: read-out: Ratio IC50/EC50
Summary of the method: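 Selectivity index is HepG2 cytotoxicity IC50 divided by EC50 against drug-sensitive P. falciparum 3D7. Parasite EC50 came from a SYBR Green growth assay, with values as the mean of n = 2.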

[9] = system: Plasmodium falciparum; assay: Plasmodicidal activity against Plasmodium falciparum 3D7A infected in CFDA-SE-labelled erythrocytes assessed as parasite killing at 10 times EC50 treated for 24 to 48 hrs following media refreshment for every 24 hrs by FACS analysis; format: functional, organism-based
Summary of the method: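 Viability was judged by the ability of drug-treated parasites to make new invasions of prestained human RBCs. New invasions were quantified by double-colorimetric FACS. Drug treatment used two time points to separate rapidly parasiticidal from moderate or slow acting agents.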

[10] = system: Plasmodium berghei; assay: Antiplasmodial activity against exoerythrocytic-stage of Plasmodium berghei ANKA infected in human HepG2 cells expressing CD81 pretreated with cells for 18 hrs followed by parasite infection and measured after 48 hrs by brightglo-luminescence assay; format: functional, organism-based
[11] = system: Plasmodium berghei; assay: Antiplasmodial activity against Plasmodium berghei NK65 infected in Swiss mouse assessed as reduction in parasitemia at 50 mg/kg, po administered once daily for 3 consecutive days post infection measured on day 5 post infection relative to control; format: functional; set-up: scale not given: the % may be the effect or the level left
Summary of the method: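 Suppressive test in Swiss outbred mice inoculated with P. berghei NK65-infected red blood cells. A single oral dose of 50 mg·kg–1 was given on each of days 2, 3 and 4. Control groups received chloroquine or vehicle. Parasitemia reduction was read on day 5 and followed until day 9.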

[12] = system: Plasmodium berghei; assay: Antiplasmodial activity against Plasmodium berghei NK65 infected in Swiss mouse assessed as reduction in parasitemia at 50 mg/kg, po administered once daily for 3 consecutive days post infection measured on day 9 post infection; format: functional, organism-based
Summary of the method: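 Four-day suppressive test: Swiss outbred mice inoculated with P. berghei NK65-infected red blood cells, then given a single oral 50 mg/kg dose on each of days 2, 3 and 4. Chloroquine-treated and vehicle-treated groups served as controls. Parasitemia was measured on day 5 and followed to day 9.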

[13] = Plasma concentration in Swiss albino mouse at 50 mg/kg, po after 0.5 to 12 hrs by LC-MS/MS analysis; format: ADME, organism-based; conditions: in vivo
Summary of the method: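 Male Swiss Albino mice received a solution formulation of the compound as one oral dose of 50 mg/kg. Blood was sampled at 0.25, 0.5, 1, 2, 4, 6, 8, 12 and 24 h, and plasma levels were measured (LLOQ 5.16 ng/mL). Values are means, n = 3.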

In the case of `CN1CC(=O)N[C@@H](CSC(c2ccccc2)(c2ccccc2)c2ccccc2)C(=O)N[C@@H](CSC(c2ccccc2)(c2ccccc2)c2ccccc2)C(=O)N(C)CC(=O)N[C@@H](COC(C)(C)C)C1=O` (cyclo(C(Trt)C(Trt)[Sar]S(tBu)[Sar])), the logD [1] is reported as 7.7, the solubility at 2 h [2] is reported as 0.12 µM (≈ 0.117 µg/mL) and the solubility at 2 h [3] is reported as 0.21 µM (≈ 0.205 µg/mL). It also gave a Papp at 20 h, 20 µM [4] of 2 ×10⁻⁶ cm/s.

Work on `CN1CC(=O)N[C@@H](CSC(c2ccccc2)(c2ccccc2)c2ccccc2)C(=O)N[C@@H](Cc2ccccc2)C(=O)N[C@@H](COC(C)(C)C)C(=O)N(C)CC(=O)N[C@@H](CSC(c2ccccc2)(c2ccccc2)c2ccccc2)C1=O` (cyclo(C(Trt)FS(tBu)[Sar]C(Trt)[Sar])) yielded an EC50 [5] of 1.8 nM, an EC50 [6] of 9 nM and an EC90 [6] of 59 nM. The selectivity ratio [7] was > 11000, the selectivity ratio [8] was > 140000 and the Activity [9] was “inactive”. The EC50 [10] was 335 nM, the logD [1] was 8 and the solubility at 2 h [2] was 0.71 µM (≈ 0.798 µg/mL). It also gave a solubility at 2 h [3] of 5.32 µM (≈ 5.98 µg/mL) and a Papp at 20 h, 20 µM [4] of 0.2 ×10⁻⁶ cm/s.

For `CN1CC(=O)N[C@@H](CSC(c2ccccc2)(c2ccccc2)c2ccccc2)C(=O)NCC(=O)N[C@@H](CSC(c2ccccc2)(c2ccccc2)c2ccccc2)C(=O)NCC(=O)N[C@@H](CCC(=O)O)C1=O` (cyclo(C(Trt)GC(Trt)GE[Sar])), the EC50 [5] was 5400 nM, the selectivity ratio [8] was > 46 and the logD [1] was 3.1. The permeability [4] was “Bld”.

With `C[C@@H](OC(C)(C)C)[C@@H]1NC(=O)CNC(=O)[C@H](CSC(c2ccccc2)(c2ccccc2)c2ccccc2)NC(=O)CNC(=O)[C@H](CSC(c2ccccc2)(c2ccccc2)c2ccccc2)NC(=O)CN(C)C1=O` (cyclo(C(Trt)GC(Trt)GT(tBu)[Sar])) the EC50 [5] was 3.8 nM, the EC50 [6] was 8 nM and the EC90 [6] was 39 nM. The selectivity ratio [7] was > 12500, the selectivity ratio [8] was > 66000 and the logD [1] was 5.8. For the same molecule, the solubility at 2 h [2] was 0.94 µM (≈ 0.971 µg/mL), the solubility at 2 h [3] was 1.17 µM (≈ 1.21 µg/mL) and the Papp at 20 h, 20 µM [4] was 0.6 ×10⁻⁶ cm/s.

With `CN1CC(=O)N[C@@H](CSC(c2ccccc2)(c2ccccc2)c2ccccc2)C(=O)NCC(=O)N[C@@H](CSC(c2ccccc2)(c2ccccc2)c2ccccc2)C(=O)N(C)CC(=O)N[C@@H](CCC(=O)O)C1=O` (cyclo(C(Trt)GC(Trt)[Sar]E[Sar])) the EC50 [5] was 210 nM and the permeability [4] was “Bld”.

Molecule `C[C@@H](OC(C)(C)C)[C@@H]1NC(=O)CN(C)C(=O)[C@H](CSC(c2ccccc2)(c2ccccc2)c2ccccc2)NC(=O)CNC(=O)[C@H](CSC(c2ccccc2)(c2ccccc2)c2ccccc2)NC(=O)CN(C)C1=O` (cyclo(C(Trt)GC(Trt)[Sar]T(tBu)[Sar])) has an EC50 [5] of 0.25 nM, an EC50 [6] of 0.008 nM and an EC90 [6] of 1 nM. The selectivity ratio [8] was > 1e+06, the logD [1] was 6 and the solubility at 2 h [2] was 0.38 µM (≈ 0.398 µg/mL). For the same molecule, the solubility at 2 h [3] was 3.46 µM (≈ 3.62 µg/mL), the Papp at 20 h, 20 µM [4] was 1 ×10⁻⁶ cm/s and the Activity [11] was 71%. The Activity [12] was “Active” and the Cp [13] was > 9 ng/mL.

Work on `CN1CC(=O)N[C@@H](CSC(c2ccccc2)(c2ccccc2)c2ccccc2)C(=O)N(C)CC(=O)N[C@@H](CSC(c2ccccc2)(c2ccccc2)c2ccccc2)C(=O)N(C)CC(=O)N[C@@H](CCC(=O)O)C1=O` (cyclo(C(Trt)[Sar]C(Trt)[Sar]E[Sar])) yielded an EC50 [5] of 12 nM, an EC50 [6] of 0.2 nM and an EC90 [6] of 4 nM. The selectivity ratio [7] was 500000, the selectivity ratio [8] was > 20000 and the logD [1] was 3.9. The solubility at 2 h [2] was 437 µM (≈ 451 µg/mL), the solubility at 2 h [3] was 28.3 µM (≈ 29.3 µg/mL) and the Papp at 20 h, 20 µM [4] was 0.2 ×10⁻⁶ cm/s. The Activity [11] was 66% and the Activity [12] was “Active”.

For `CN1CC(=O)N[C@@H](CSC(c2ccccc2)(c2ccccc2)c2ccccc2)C(=O)N(C)CC(=O)N[C@@H](CSC(c2ccccc2)(c2ccccc2)c2ccccc2)C(=O)N(C)CC(=O)N[C@@H](COC(C)(C)C)C1=O` (cyclo(C(Trt)[Sar]C(Trt)[Sar]S(tBu)[Sar])), the EC50 [5] was 1.4 nM, the EC50 [6] was 0.13 nM and the EC90 [6] was 4 nM. For the same molecule, the selectivity ratio [7] was > 770000, the selectivity ratio [8] was > 180000 and the logD [1] was 6.3. The solubility at 2 h [2] was 0.18 µM (≈ 0.189 µg/mL), the solubility at 2 h [3] was 0.74 µM (≈ 0.775 µg/mL) and the Papp at 20 h, 20 µM [4] was 0.3 ×10⁻⁶ cm/s.

Work on `C[C@@H](OC(C)(C)C)[C@@H]1NC(=O)CN(C)C(=O)[C@H](CSC(c2ccccc2)(c2ccccc2)c2ccccc2)NC(=O)CN(C)C(=O)[C@H](CSC(c2ccccc2)(c2ccccc2)c2ccccc2)NC(=O)CN(C)C1=O` (cyclo(C(Trt)[Sar]C(Trt)[Sar]T(tBu)[Sar])) yielded an EC50 [5] of 1 nM, an EC50 [6] of 0.04 nM and an EC90 [6] of 1 nM. The selectivity ratio [7] was > 2.5e+06, the selectivity ratio [8] was > 250000 and the Activity [9] was “inactive”. The EC50 [10] was 18 nM, the logD [1] was 3.7 and the solubility at 2 h [2] was 0.55 µM (≈ 0.584 µg/mL). For the same molecule, the solubility at 2 h [3] was 0.38 µM (≈ 0.403 µg/mL) and the Papp at 20 h, 20 µM [4] was 0.2 ×10⁻⁶ cm/s.

Molecule `C[C@@H]1CC[C@H]2[C@@H](C)C(=O)O[C@@H]3O[C@@]4(C)CC[C@@H]1[C@]32OO4` [ARTEMISININ] has an EC50 [6] of 20 nM.

For `C[C@H]1[C@H](OC(=O)CCC(=O)O)O[C@@H]2O[C@@]3(C)CC[C@H]4[C@H](C)CC[C@@H]1[C@@]24OO3` [ARTESUNATE], the EC50 [5] was 5 nM and the EC50 [6] was 3 nM.

For `O=C1C(O)=C([C@H]2CC[C@H](c3ccc(Cl)cc3)CC2)C(=O)c2ccccc21` [ATOVAQUONE], the Activity [9] was “inactive” and the EC50 [10] was 2.8 nM.

With `CCN(CC)CCCC(C)Nc1ccnc2cc(Cl)ccc12` (stereo not given) [CHLOROQUINE] the EC50 [6] was 470 nM.

With `CCc1nc(N)nc(N)c1-c1ccc(Cl)cc1` [PYRIMETHAMINE] the EC50 [5] was 35 nM and the Activity [9] was “inactive”.
